Results published in ChEMBL document CHEMBL4842338, “System-oriented optimization of multi-target 2,6-diaminopurine derivatives: Easily accessible broad-spectrum antivirals active against flaviviruses, influenza virus and SARS-CoV-2” (Eur J Med Chem, 2021).
Calls of active or inactive are those of the source. No cut-off for these calls is given here.

Assays:
Influenza A virus = assay: Antiviral activity against Influenza A virus (A/parrot/Ulster/73(H7N1)) infected in human A549 cells assessed as reduction in viral protein expression at 20 uM pretreated for 2 hrs followed by staining with anti-Flu antibody observed at 24 hrs post infection by In-cell western assay; type: functional, organism-based
Zika virus = assay: Antiviral activity against Zika virus H/PF/2013 infected in pre-seeded Huh-7 cells assessed as inhibition of viral replication incubated for 72 hrs by immunodetection based plaque reduction assay; type: functional, organism-based; conditions: H/PF/2013, Huh-7, 72 h
[1] = Inhibition of full length Dengue virus 2 NS5 RNA dependent RNA polymerase incubated for 10 mins by picogreen staining based fluorescent analysis (Rvb= 0.32+/-0.05 uM); design: species or system dengue virus type 2
[2] = Selectivity index, ratio of CC50 for human Huh-7 cells to IC50 for Zika virus H/PF/2013 infected in pre-seeded Huh-7 cells assessed as inhibition of viral replication incubated for 72 hrs by immunodetection based plaque reduction assay; type: toxicity, cell-based; conditions: read-out: Selectivity Index
[3] = molecular target: Abl (Tyrosine-protein kinase ABL1) (Homo sapiens, UniProt P00519); assay: Inhibition of human recombinant N terminal His6 tagged Abl (27 to end residue) assessed as residual activity at 5 uM using KKGEAIYAADFA-NH2 as a substrate in the presence of NP-40 incubated for 10 mins by scintillation counting analysis relative to control; conditions: probe KKGEAIYAADFA-NH2, read-out: Activity
In short: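 Compounds at fixed 5 μM; 10–50 ng kinase, substrate and NP-40/BSA per supplementary table, 10 μL at 30 °C for 10 min in low-binding tubes. Reactions spotted on filter, dried, scintillation counted. Mean ± SD of two independent experiments.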

Chain of Abl (Tyrosine-protein kinase ABL1) (P00519 whole entry): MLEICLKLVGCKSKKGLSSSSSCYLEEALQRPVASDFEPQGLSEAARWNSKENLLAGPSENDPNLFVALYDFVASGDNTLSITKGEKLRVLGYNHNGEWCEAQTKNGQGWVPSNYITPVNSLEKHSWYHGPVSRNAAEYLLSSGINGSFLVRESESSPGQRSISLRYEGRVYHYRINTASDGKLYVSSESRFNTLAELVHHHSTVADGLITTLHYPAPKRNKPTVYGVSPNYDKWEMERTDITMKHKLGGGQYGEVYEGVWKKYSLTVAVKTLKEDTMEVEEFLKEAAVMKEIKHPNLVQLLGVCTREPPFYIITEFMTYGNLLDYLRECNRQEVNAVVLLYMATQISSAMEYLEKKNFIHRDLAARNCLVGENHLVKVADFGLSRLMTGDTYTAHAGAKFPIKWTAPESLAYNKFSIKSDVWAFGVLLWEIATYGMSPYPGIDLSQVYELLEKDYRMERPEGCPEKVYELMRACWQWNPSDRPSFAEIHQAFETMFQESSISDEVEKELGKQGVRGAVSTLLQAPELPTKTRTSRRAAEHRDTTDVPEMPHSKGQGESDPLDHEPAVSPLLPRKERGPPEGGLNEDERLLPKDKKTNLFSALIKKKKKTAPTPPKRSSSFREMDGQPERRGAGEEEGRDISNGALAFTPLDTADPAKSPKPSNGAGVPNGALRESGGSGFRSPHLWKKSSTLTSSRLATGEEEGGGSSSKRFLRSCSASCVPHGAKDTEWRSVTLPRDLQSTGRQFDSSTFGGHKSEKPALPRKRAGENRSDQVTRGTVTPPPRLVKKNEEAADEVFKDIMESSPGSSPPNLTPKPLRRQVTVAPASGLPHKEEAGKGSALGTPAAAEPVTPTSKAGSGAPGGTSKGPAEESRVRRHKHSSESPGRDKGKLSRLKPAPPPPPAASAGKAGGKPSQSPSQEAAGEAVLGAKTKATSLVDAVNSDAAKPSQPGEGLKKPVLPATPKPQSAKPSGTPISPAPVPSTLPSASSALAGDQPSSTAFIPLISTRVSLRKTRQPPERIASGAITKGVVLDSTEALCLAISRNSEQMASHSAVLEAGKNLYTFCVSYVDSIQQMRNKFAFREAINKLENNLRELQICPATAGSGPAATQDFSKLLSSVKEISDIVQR

FC(F)(F)c1cccc(Nc2nc(NCCOc3ccccc3)nc3[nH]cnc23)c1
Activity (Influenza A virus): Active
IC50 (Zika virus): 0.5 µM
IC50 [1]: 43.7 µM
selectivity ratio at 72 h [2]: 400
activity at 10 min, 5 µM [3]: 70%
